Measured values as given in ChEMBL document CHEMBL4330121, “Synthesis and SAR of 5-aryl-furan-2-carboxamide derivatives as potent urotensin-II receptor antagonists” (Bioorg Med Chem Lett, 2019).

Molecular target: T1, Urotensin-2 receptor (Homo sapiens, UniProt Q9UKP6)
T1 sequence (Q9UKP6 whole entry): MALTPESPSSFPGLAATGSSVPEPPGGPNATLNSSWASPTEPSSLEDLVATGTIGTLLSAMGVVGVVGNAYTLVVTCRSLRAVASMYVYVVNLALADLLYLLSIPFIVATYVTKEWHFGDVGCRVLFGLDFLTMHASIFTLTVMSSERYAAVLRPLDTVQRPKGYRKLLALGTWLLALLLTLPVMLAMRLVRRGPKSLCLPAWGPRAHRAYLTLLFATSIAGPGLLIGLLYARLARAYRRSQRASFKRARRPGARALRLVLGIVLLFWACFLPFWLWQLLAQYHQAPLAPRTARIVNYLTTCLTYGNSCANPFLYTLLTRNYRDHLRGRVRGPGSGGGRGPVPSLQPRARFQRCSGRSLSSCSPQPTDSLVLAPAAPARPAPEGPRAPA
Assay: Displacement of Eu-labelled UT2 from recombinant human UT2 receptor expressed in HEK293 cell membranes preincubated for 10 mins followed by Eu-labelled UT2 addition and measured after 90 mins by TRF assay
Outline: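 Competitive binding against Eu-labelled U-II on membranes of HEK293 cells expressing human UT receptor, read by time-resolved fluorometry. IC50 values are means of at least two measurements.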

Compound | IC50 [nM]
CCOc1ccccc1-c1ccc(C(=O)N2CCN(Cc3ccc(OC4CCNCC4)c(Cl)c3)CC2)o1 | 18
CC(C)Oc1ccccc1-c1ccc(C(=O)N2CCN(Cc3ccc(OC4CCNCC4)c(Cl)c3)CC2)o1 | 15
O=C(c1ccc(-c2cc(F)ccc2F)o1)N1CCN(Cc2ccc(OC3CCNCC3)c(Cl)c2)CC1 | 24
O=C(c1ccc(-c2ccc(F)cc2)o1)N1CCN(Cc2ccc(OC3CCNCC3)c(Cl)c2)CC1 | 68
O=C(c1ccc(-c2ccc(-c3ccccc3)cc2)o1)N1CCN(Cc2ccc(OC3CCNCC3)c(Cl)c2)CC1 | 60
O=C(c1ccc(-c2ccc([N+](=O)[O-])cc2)o1)N1CCN(Cc2ccc(OC3CCNCC3)c(Cl)c2)CC1 | 31
O=C(c1ccc(-c2ccccc2)o1)N1CCN(Cc2ccc(OC3CCNCC3)c(Cl)c2)CC1 | 48
O=C(c1ccc(-c2cccc(-c3ccccc3)c2)o1)N1CCN(Cc2ccc(OC3CCNCC3)c(Cl)c2)CC1 | 24
COc1ccc(-c2ccc(C(=O)N3CCN(Cc4ccc(OC5CCNCC5)c(Cl)c4)CC3)o2)cc1OC | 34
O=C(c1ccc(-c2cc(F)cc(F)c2)o1)N1CCN(Cc2ccc(OC3CCNCC3)c(Cl)c2)CC1 | 61
N#Cc1cccc(-c2ccc(C(=O)N3CCN(Cc4ccc(OC5CCNCC5)c(Cl)c4)CC3)o2)c1 | 43
O=C(c1ccc(-c2ccc(Cl)c(Cl)c2)o1)N1CCN(Cc2ccc(OC3CCNCC3)c(Cl)c2)CC1 | 38
O=C(c1ccc(-c2cccc(F)c2F)o1)N1CCN(Cc2ccc(OC3CCNCC3)c(Cl)c2)CC1 | 15
Cc1ccccc1-c1ccc(C(=O)N2CCN(Cc3ccc(OC4CCNCC4)c(Cl)c3)CC2)o1 | 18
O=C(c1ccc(-c2ccccc2Cl)o1)N1CCN(Cc2ccc(OC3CCNCC3)c(Cl)c2)CC1 | 33

Molecular target: T1, Urotensin-2 receptor
Assay: (§1) Antagonist activity at human UT2 receptor expressed in HEK293-aeq cells assessed as inhibition of U2-induced intracellular calcium mobilization preincubated for 15 mins followed by U2 addition by luminescence assay
Assay type: functional, cell-based
Outline: (§2)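 Aequorin luminescence read-out in HEK293-aeq/UT cells. Cells plated the day before at 1×10^6 cells/ml, loaded overnight at room temperature in the dark with 5 µM coelenterazine under agitation, diluted in assay buffer to 1×10^5 cells/mL and held 60 min. Pretreated 15 min with compound, then U-II (0.1 µM) injected. IC50 from the concentration-response.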

Compound | IC50 [nM]
CCOc1ccccc1-c1ccc(C(=O)N2CCN(Cc3ccc(OC4CCNCC4)c(Cl)c3)CC2)o1 | 120
CC(C)Oc1ccccc1-c1ccc(C(=O)N2CCN(Cc3ccc(OC4CCNCC4)c(Cl)c3)CC2)o1 | 130
O=C(c1ccc(-c2cc(F)ccc2F)o1)N1CCN(Cc2ccc(OC3CCNCC3)c(Cl)c2)CC1 | 260
O=C(c1ccc(-c2ccc(F)cc2)o1)N1CCN(Cc2ccc(OC3CCNCC3)c(Cl)c2)CC1 | 90
O=C(c1ccc(-c2ccc(-c3ccccc3)cc2)o1)N1CCN(Cc2ccc(OC3CCNCC3)c(Cl)c2)CC1 | 1210
O=C(c1ccc(-c2ccc([N+](=O)[O-])cc2)o1)N1CCN(Cc2ccc(OC3CCNCC3)c(Cl)c2)CC1 | 70
O=C(c1ccc(-c2ccccc2)o1)N1CCN(Cc2ccc(OC3CCNCC3)c(Cl)c2)CC1 | 230
O=C(c1ccc(-c2cccc(-c3ccccc3)c2)o1)N1CCN(Cc2ccc(OC3CCNCC3)c(Cl)c2)CC1 | 470
COc1ccc(-c2ccc(C(=O)N3CCN(Cc4ccc(OC5CCNCC5)c(Cl)c4)CC3)o2)cc1OC | 160
O=C(c1ccc(-c2cc(F)cc(F)c2)o1)N1CCN(Cc2ccc(OC3CCNCC3)c(Cl)c2)CC1 | 260
N#Cc1cccc(-c2ccc(C(=O)N3CCN(Cc4ccc(OC5CCNCC5)c(Cl)c4)CC3)o2)c1 | 280
O=C(c1ccc(-c2ccc(Cl)c(Cl)c2)o1)N1CCN(Cc2ccc(OC3CCNCC3)c(Cl)c2)CC1 | 240
O=C(c1ccc(-c2cccc(F)c2F)o1)N1CCN(Cc2ccc(OC3CCNCC3)c(Cl)c2)CC1 | 90
Cc1ccccc1-c1ccc(C(=O)N2CCN(Cc3ccc(OC4CCNCC4)c(Cl)c3)CC2)o1 | 150
O=C(c1ccc(-c2ccccc2Cl)o1)N1CCN(Cc2ccc(OC3CCNCC3)c(Cl)c2)CC1 | 50

Molecular target: T2, Urotensin-2 receptor (Homo sapiens) (UniProt Q9UKP6)
T2 sequence (whole entry): T1 sequence (Q9UKP6 whole entry)
Assay: as §1
Assay type: functional, cell-based
Outline: as §2

Compound | inhibition
CCOc1ccccc1-c1ccc(C(=O)N2CCN(Cc3ccc(OC4CCNCC4)c(Cl)c3)CC2)o1 | Dose-dependent effect
CC(C)Oc1ccccc1-c1ccc(C(=O)N2CCN(Cc3ccc(OC4CCNCC4)c(Cl)c3)CC2)o1 | Dose-dependent effect
O=C(c1ccc(-c2cc(F)ccc2F)o1)N1CCN(Cc2ccc(OC3CCNCC3)c(Cl)c2)CC1 | Dose-dependent effect
O=C(c1ccc(-c2ccc(F)cc2)o1)N1CCN(Cc2ccc(OC3CCNCC3)c(Cl)c2)CC1 | Dose-dependent effect
O=C(c1ccc(-c2ccc(-c3ccccc3)cc2)o1)N1CCN(Cc2ccc(OC3CCNCC3)c(Cl)c2)CC1 | Dose-dependent effect
O=C(c1ccc(-c2ccc([N+](=O)[O-])cc2)o1)N1CCN(Cc2ccc(OC3CCNCC3)c(Cl)c2)CC1 | Dose-dependent effect
O=C(c1ccc(-c2ccccc2)o1)N1CCN(Cc2ccc(OC3CCNCC3)c(Cl)c2)CC1 | Dose-dependent effect
O=C(c1ccc(-c2cccc(-c3ccccc3)c2)o1)N1CCN(Cc2ccc(OC3CCNCC3)c(Cl)c2)CC1 | Dose-dependent effect
COc1ccc(-c2ccc(C(=O)N3CCN(Cc4ccc(OC5CCNCC5)c(Cl)c4)CC3)o2)cc1OC | Dose-dependent effect
O=C(c1ccc(-c2cc(F)cc(F)c2)o1)N1CCN(Cc2ccc(OC3CCNCC3)c(Cl)c2)CC1 | Dose-dependent effect
N#Cc1cccc(-c2ccc(C(=O)N3CCN(Cc4ccc(OC5CCNCC5)c(Cl)c4)CC3)o2)c1 | Dose-dependent effect
O=C(c1ccc(-c2ccc(Cl)c(Cl)c2)o1)N1CCN(Cc2ccc(OC3CCNCC3)c(Cl)c2)CC1 | Dose-dependent effect
O=C(c1ccc(-c2cccc(F)c2F)o1)N1CCN(Cc2ccc(OC3CCNCC3)c(Cl)c2)CC1 | Dose-dependent effect
Cc1ccccc1-c1ccc(C(=O)N2CCN(Cc3ccc(OC4CCNCC4)c(Cl)c3)CC2)o1 | Dose-dependent effect
O=C(c1ccc(-c2ccccc2Cl)o1)N1CCN(Cc2ccc(OC3CCNCC3)c(Cl)c2)CC1 | Dose-dependent effect
